Env fusion inh – HIV envelope-mediated fusion inhibition | actives 1.1% (n = 360,000) | inhibition, % at 12.3 µM | HeLa-JRFL Env/CEM21 cell fusion, luciferase;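 active = mean replicate inhibition score of at least 50 and every replicate individually at or above 50; inconclusive = only one of the two criteria met; inactive = mean below 50 and not all replicates reaching 50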;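 note: 0% = plate neutral controls and 100% = maraviroc near 300 nM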
Cneo AK release – causes C. neoformans cell lysis | adenylate kinase release luminescence, 4 h; normalised: neutral wells 0, clomiphene wells 100 | AID 651654 | lysis activity, % at 15 µM | actives 0.2% (n = 360,000);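 active = mean lysis activity across replicates of at least 80%, whatever share of replicates individually reach that level; inactive = mean lysis activity below 80%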
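Test system: log-phase Cryptococcus neoformans yeast cells. Input: 5 × 10^6 yeast cells/mL. Medium: fresh YPD growth medium. Doses: single dose. Incubation: static 4 h at 37 °C with compound, 1 h detection. Measured by: luminescent adenylate kinase detection reagent. Read-out: signal increase indicating cell lysis. Benchmarks: Clomiphene.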
MITF act – activators of MITF-driven TRPM1 promoter activity in SK-MEL-5 cells; activation, % at 12.5 µM; AID 588334; SK-MEL-5 TRPM1-promoter luciferase, 24 h; % of positive control, neutral wells = 0; actives 0.75% (n = 300,000);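 active = mean activation of at least 80% with every replicate also reaching 80%; inconclusive = mean reaches 80% but some replicate falls short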;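 note: 0% = neutral control wells and 100% = parthenolide positive control wells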
esBAF inh – blocks esBAF chromatin remodeling in mouse ES cells; reporter increase, % at 12.5 µM; actives 2% (n = 350,000); Bmi1-luciferase knock-in reporter, 24 h; 100% = twice the neutral-well signal; AID 602393; in the data active = activation above about 40%; inconclusive = no clear call, values can overlap the other calls;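 note: 0% = median of the plate's neutral control wells and 100% = double that signal; a rise in the Bmi1 reporter signal indicates esBAF inhibition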
Wnt bcat act – activators of Wnt/beta-catenin signaling. Wnt/beta-catenin reporter cell assay, activator, plate reader. AID 743398. actives 1.2% (n = 300,000). activation, % at 9.35 µM; in the data active = activation above about 30%, passing the limit was not always enough; inconclusive = no clear call, values can overlap the other calls;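 note: 0% = neutral control wells and 100% = positive control wells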
ERAP1 inh – ERAP1 (human) enzyme inhibition; Q9NZ08; recombinant ERAP1, Leu-AMC fluorescence, 60 min; inhibition, % at 10.7 µM; actives 0.15% (n = 340,000);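 active = mean replicate inhibition of at least 30%, or all replicates individually reaching that 30% level; inactive = mean below 30% and not every replicate reaching it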;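 note: 0% = neutral control wells and 100% = L-leucinethiol positive control wells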
Target sequence (Q9NZ08 whole entry, looked up): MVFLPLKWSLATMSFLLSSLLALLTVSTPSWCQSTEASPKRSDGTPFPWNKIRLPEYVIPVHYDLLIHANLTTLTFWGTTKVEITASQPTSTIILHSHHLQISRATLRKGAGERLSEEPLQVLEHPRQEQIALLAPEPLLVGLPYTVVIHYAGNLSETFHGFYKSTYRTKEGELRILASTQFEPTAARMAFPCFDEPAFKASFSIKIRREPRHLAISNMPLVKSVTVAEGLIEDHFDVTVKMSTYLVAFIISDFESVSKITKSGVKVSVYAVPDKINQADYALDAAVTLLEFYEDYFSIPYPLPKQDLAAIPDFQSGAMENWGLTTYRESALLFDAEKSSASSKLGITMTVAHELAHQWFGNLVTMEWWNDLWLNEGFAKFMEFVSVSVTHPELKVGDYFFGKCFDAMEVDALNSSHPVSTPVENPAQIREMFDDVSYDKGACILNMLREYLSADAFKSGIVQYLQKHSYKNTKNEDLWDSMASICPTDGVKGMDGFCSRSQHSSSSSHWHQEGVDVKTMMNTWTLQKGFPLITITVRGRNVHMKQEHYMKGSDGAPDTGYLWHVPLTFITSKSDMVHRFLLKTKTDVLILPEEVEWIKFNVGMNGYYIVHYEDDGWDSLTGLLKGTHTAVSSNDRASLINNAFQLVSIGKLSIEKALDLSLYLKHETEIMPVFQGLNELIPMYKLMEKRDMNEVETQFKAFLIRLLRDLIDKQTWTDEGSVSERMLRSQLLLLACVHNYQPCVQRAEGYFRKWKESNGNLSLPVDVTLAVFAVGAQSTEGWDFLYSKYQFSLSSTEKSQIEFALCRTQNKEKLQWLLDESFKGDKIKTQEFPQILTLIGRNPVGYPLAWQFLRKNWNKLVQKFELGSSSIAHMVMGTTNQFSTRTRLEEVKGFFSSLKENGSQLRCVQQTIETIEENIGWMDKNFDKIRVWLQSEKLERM
* = called active by the depositor; ? = inconclusive; nt = no result given; [ ] = another dose, or the depositor's remark. Rows were chosen to be rich in hits. Some 3.5% of all compounds tested hit in one or more screens of this group.

SMILES	Env fusion inh	Cneo AK release	MITF act	esBAF inh	Wnt bcat act	ERAP1 inh
c1csc(-c2csc(-c3cccs3)n2)c1	-130.3	-0.3	nt	53.0*	26.0	nt
CC(=O)Nc1nc2ccc(-c3nc4ccccc4o3)cc2s1	-130.2	-4.4	18.0	nt	79.5*	nt
COc1ccc(NC(=S)NCc2ccc(F)cc2)cc1	-26.4	22.1	-6.6	42.4*	3.4	0.8
CC(=O)N1[C@@H]2Cn3c(ccc(-c4ccccc4)c3=O)[C@H]1[C@@H](C(=O)Nc1ccccc1)[C@@H]2CO	nt	73.6	nt	-0.8	nt	3.3
CN(C)C(=O)C[C@H]1CC[C@H](NC(=O)c2ccc(F)cc2)[C@H](CO)O1	15.1[16.7 µM]	-4.8	nt	1.7	nt	3.0
Cc1ccc(NCc2ccccc2O)cc1C	-16.6	0.8	51.9	67.9*	11.5	4.2
O=C(NCc1ccco1)c1cc(-c2ccccc2)on1	nt	-0.8	50.7	104.6*	nt	nt
CO[C@@H]1CN(C)C(=O)c2ccc(NC(C)=O)cc2OC[C@@H](C)N(Cc2ccncc2)C[C@H]1C	nt	nt	nt	4.1	nt	nt
S=C(Nc1cccc2ccccc12)Nc1cccc2ccccc12	12.7	-0.2	-22.3	9.0	-5.6	-3.8
CCCNC(=O)[C@@H]1[C@@H](CO)[C@@H]2Cn3c(ccc(-c4cccc(F)c4)c3=O)[C@@H]2N1C(=O)CC	nt	-3.0	nt	3.3	nt	-1.6
Cc1ccc(C2CN(C)C3(C(=O)Nc4ccccc43)C23COc2ccccc2C3=O)cc1 (centres undefined)	?	-2.4	nt	3.6	-1.2	nt
OCCC1CN(Cc2nc(-c3ccccc3)cs2)CCN1Cc1ccc(F)cc1 (centres undefined)	26.4	1.3	-7.9	3.5	-3.3	8.3
Cc1ccc(C)c(CNc2ccc(S(=O)(=O)N3CCCCC3)cc2)c1	76.2*	0.4	-15.1	1.9	-1.6	0.5
C[C@@H]1CN([C@H](C)CO)C(=O)Cc2cc(NS(=O)(=O)c3ccccc3)ccc2O[C@@H]1CN(C)CC1CC1	nt	-1.7	nt	0.5	nt	1.4
c1ccc(-c2nc3ccccc3o2)nc1	nt	4.6	34.4	46.4*	nt	nt
O=C(NC1CCCCC1)C(=S)NCc1ccccc1	9.3	-5.2	56.9	50.4*	8.5	5.8
CC(=O)OC1c2ccccc2C(=O)N1c1ccccc1C (centres undefined)	77.3*	2.9	4.9	-7.0	-1.1	1.2
COc1ccc(C(=O)NCCCSC)cc1OC1CCN(C(C)C)CC1	7.3	-0.5	10.1	3.6	-0.4	-1.7
C/C(CC(=O)Nc1ccc2c(c1)OCCO2)=N\NC(=O)c1ccccn1	1.4	nt	6.4	51.9*	5.0	-6.8
COc1cccc2cc(C(=O)N3CCc4ccccc4C3)c(=O)oc12	nt	-4.2	49.4	77.8*	nt	nt
CCC(=O)N(C)C[C@@H]1Oc2ncc(C#Cc3ccccc3)cc2C(=O)N([C@H](C)CO)C[C@H]1C	-1.1[16.7 µM]	-0.6	nt	1.4	nt	-0.1
O=C(CCNC(=O)c1ccccc1Cl)Nc1nc2ccc(F)cc2s1	nt	0.1	50.1	51.9*	18.0	-1.4
COc1ccc(CNC(=O)CCn2c(=O)[nH]c3ccccc3c2=O)cc1	-41.4	nt	-8.0	nt	-1.8	-1.2
Oc1ccccc1/C=N/NC(=S)NC1CC2CCC1C2 (centres undefined)	-23.3	-6.0	42.7	65.7*	23.5	-3.3
O=S(=O)(c1ccc(NC(=S)NN=Cc2ccccc2O)cc1)N1CCCCC1	-12.8	nt	nt	nt	66.8*	0.3
SMILES	Env fusion inh	Cneo AK release	MITF act	esBAF inh	Wnt bcat act	ERAP1 inh
COc1ccc(CN(C)C[C@H]2OCCCC[C@@H](C)Oc3ccc(NS(=O)(=O)c4ccc(C)cc4)cc3C(=O)N([C@H](C)CO)C[C@H]2C)cc1	-17.3[16.7 µM]	14.3	nt	-3.7	nt	-2.3
CNCCCNC(=O)c1ccc(/C=N/O)nc1	12.7	nt	-3.9	nt	-1.2	-0.2
CO[C@@H]1CN(C)C(=O)c2cc(NS(=O)(=O)c3ccccc3C)ccc2OC[C@@H](C)N(S(=O)(=O)c2ccccc2)C[C@H]1C	16.9[16.7 µM]	3.8	nt	9.6	nt	0.8
CC(=O)Nc1ccccc1OCC(=O)N(Cc1ccccc1)C(C)C	61.1*	3.4	-17.2	-2.9	-0.2	-5.8
Cc1ccc(S(=O)(=O)Nc2ccc3c(c2)C(=O)N([C@H](C)CO)C[C@H](C)[C@@H](CN(C)C)O3)cc1	nt	3.0	nt	-1.9	nt	-2.7
CCc1ccc(Nc2nc(C)cc(C)n2)cc1	-8.1	1.2	nt	48.6*	7.0	-2.7
COc1cc(NC(=O)COc2ccccc2[N+](=O)[O-])ccc1NC(=O)c1cccs1	9.5	20.3	-73.6	49.9*	13.6	nt
O=C(Nc1nc2ccccc2s1)C1CCCO1 (centres undefined)	-105.7	nt	nt	8.8	nt	4.0
O=[N+]([O-])c1nn(-c2ccc(Cl)cc2)n(O)c1=NCc1ccccc1	-39.7	-1.9	10.8	22.7	39.6*	-0.3
Cc1cc(C(=O)COC(=O)c2ccc(Br)o2)c(C)n1Cc1ccco1	-24.4	nt	nt	nt	60.1*	-2.4
Cc1cc(C)n2nc(SCN3C(=O)c4ccccc4C3=O)nc2n1	nt	0.3	84.1*	0.0	-4.4	3.2
COc1cccc(COc2ncnc3sccc23)c1	5.2	nt	-0.7	nt	-0.2	-0.5
Cc1noc(C)c1NC(=O)N(C)C[C@@H]1OCCCC[C@H](C)Oc2ccc(NS(=O)(=O)c3ccccc3)cc2C(=O)N([C@H](C)CO)C[C@@H]1C	10.5[16.7 µM]	2.9	nt	0.6	nt	-1.4
CNC[C@H]1Oc2ccc(NC(=O)Nc3ccccc3)cc2C(=O)N([C@@H](C)CO)C[C@@H]1C	-3.8[16.7 µM]	-3.0	nt	-2.2	nt	0.5
O=C(Nc1ccc(F)cc1)N1CC(=O)N2[C@@H](CO)[C@@H](c3ccc(C#Cc4ccc(F)cc4)cc3)[C@@H]2C1	nt	nt	nt	nt	nt	5.8
